From ChEMBL document CHEMBL1122898, “Antiulcer agents. 1. Gastric antisecretory and cytoprotective properties of substituted imidazo[1,2-a]pyridines” (1985)

Columns and labels:
Type in all cases: functional
[1] = test system: Canis familiaris; assay: Inhibition of histamine stimulated gastric acid secretion in adult mongrel dogs at dose 1 mg/kg given intravenously; conditions: Canis lupus familiaris, Stomach, route intravenous
Outline: (§1)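 Dogs with Heidenhain pouches, 12–18 kg, fasted 18 h. Compound given iv in 3 mL or by gavage in 5 mL of 0.4% methylcellulose/saline, 1 h after infusion start. 30-min collections titrated. Summed 3-h AO against the same dog's control AO gives % inhibition. Usually one dog per compound.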

[2] = test system: Canis familiaris; assay: Inhibition of histamine stimulated gastric acid secretion in mongrel dogs following 4 mg/kg p.o. administration.; conditions: Canis lupus familiaris, Stomach, route oral; outline: as §1
[3] = test system: Canis familiaris; assay: Inhibition of histamine stimulated gastric acid secretion in adult mongrel dogs at dose 8 mg/kg given orally; conditions: Canis lupus familiaris, Stomach, route oral; outline: as §1
[4] = species on record: Rattus norvegicus; assay: Oral gastric cytoprotective activity in the rat against ethanol-induced lesions; conditions: Stomach
Outline: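 Rats fasted and water-deprived for 20 h. Compound given orally, 1–30 mg/kg in 0.4% methylcellulose/saline, 30 min before 1 mL absolute ethanol po. Killed 1 h after ethanol. Linear hemorrhagic lesion lengths totalled per stomach, expressed as group mean. ED50 by linear regression.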

[5] = test system: Rattus norvegicus; assay: Gastric antisecretory activity in the pylorus-ligated rat and the reduction in acid output was measured after 4 hr by intraperitoneal (ip) administration of 40 mg/kg dose.
Outline: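 Male Charles River CD rats, 150–200 g, fasted 24 h. Pylorus ligated under Brevital anesthesia. 40 mg/kg given ip in 2.5% Tween 80 at ligation. Stomach contents collected at 4 h and titrated with 0.1 N NaOH to pH 7.0. % inhibition from mean AO, 6 treated vs 8 control rats. Student's t test.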

[6] = test system: Canis familiaris; assay: Inhibition of histamine stimulated gastric acid secretion in adult mongrel dogs at dose 5 mg/kg given intravenously; conditions: Canis lupus familiaris, Stomach, route intravenous; outline: as §1
[7] = test system: Canis familiaris; assay: Inhibition of histamine stimulated gastric acid secretion in adult mongrel dogs at dose 0.1 mg/kg given intravenously; conditions: Canis lupus familiaris, Stomach, route intravenous; outline: as §1
[8] = test system: Canis familiaris; assay: Inhibition of histamine stimulated gastric acid secretion in adult mongrel dogs at dose 2 mg/kg given intravenously; conditions: Canis lupus familiaris, Stomach, route intravenous; outline: as §1
[9] = test system: Canis familiaris; assay: Inhibition of histamine stimulated gastric acid secretion in adult mongrel dogs at dose 2 mg/kg given orally; conditions: Canis lupus familiaris, Stomach, route oral; outline: as §1

`Cc1nc2c(OCc3ccccc3)cccn2c1C` was tested, and the inhibition in vivo at 1 mg/kg [1] was 90%, the inhibition in vivo at 4 mg/kg [2] was 0% and the inhibition in vivo at 8 mg/kg [3] was 26%. It also gave an ED50 [4] of 10 mg/kg and an inhibition in vivo at 40 mg/kg [5] of 99%.
With `CC(C)c1nc2c(OCc3ccccc3)cccn2c1CC#N` the inhibition in vivo at 4 mg/kg [2] was 36%, the inhibition in vivo at 5 mg/kg [6] was 96% and the inhibition in vivo at 8 mg/kg [3] was 39%. The ED50 [4] was 5 mg/kg and the inhibition in vivo at 40 mg/kg [5] was 72%.
Work on `Cc1nc2c(OCc3ccccc3)cccn2c1CC(=O)N(C)C` yielded an inhibition in vivo at 1 mg/kg [1] of 16% and an inhibition in vivo at 40 mg/kg [5] of 37%.
Work on `CCc1nc2c(OCc3ccccc3)cccn2c1CC#N` yielded an inhibition in vivo at 0.1 mg/kg [7] of 16%, an inhibition in vivo at 2 mg/kg [8] of 95% and an inhibition in vivo at 4 mg/kg [2] of 54%. For the same compound, the inhibition in vivo at 8 mg/kg [3] was 93%, the ED50 [4] was 4 mg/kg and the inhibition in vivo at 40 mg/kg [5] was 91%.
With `Cc1nc2c(OCc3ccccc3F)cccn2c1CC#N` the inhibition in vivo at 4 mg/kg [2] was 34%, the inhibition in vivo at 5 mg/kg [6] was 97% and the inhibition in vivo at 8 mg/kg [3] was 65%. For the same compound, the ED50 [4] was 6 mg/kg and the inhibition in vivo at 40 mg/kg [5] was 96%.
Work on `Cc1nc2c(OC(C)c3ccccc3)cccn2c1CC#N` (stereo unspecified) yielded an inhibition in vivo at 2 mg/kg [8] of 78%, an inhibition in vivo at 4 mg/kg [2] of 6% and an inhibition in vivo at 5 mg/kg [6] of 97%. It also gave an inhibition in vivo at 8 mg/kg [3] of 45%, an ED50 [4] of 3.7 mg/kg and an inhibition in vivo at 40 mg/kg [5] of 96%.
With `Cc1nc2c(OCc3ccc(F)cc3)cccn2c1CC#N` the inhibition in vivo at 4 mg/kg [2] was 35%, the inhibition in vivo at 5 mg/kg [6] was 95% and the inhibition in vivo at 8 mg/kg [3] was 87%. It also gave an ED50 [4] of 5 mg/kg and an inhibition in vivo at 40 mg/kg [5] of 99%.
Compound `N#CCc1cnc2c(OCc3ccccc3)cccn12` has an inhibition in vivo at 1 mg/kg [1] of 52%, an inhibition in vivo at 2 mg/kg [8] of 96% and an inhibition in vivo at 2 mg/kg [9] of 6%. It also gave an inhibition in vivo at 8 mg/kg [3] of 46%, an ED50 [4] of 1 mg/kg and an inhibition in vivo at 40 mg/kg [5] of 99%.
Compound `Cc1nc2c(OCc3ccc(Cl)c(Cl)c3)cccn2c1CC#N` has an inhibition in vivo at 2 mg/kg [8] of 89%, an inhibition in vivo at 4 mg/kg [2] of 16% and an inhibition in vivo at 8 mg/kg [3] of 23%. The ED50 [4] was 6 mg/kg and the inhibition in vivo at 40 mg/kg [5] was 42%.
`Cc1nc2c(OCc3ccc(C(F)(F)F)cc3)cccn2c1CC#N` showed an inhibition in vivo at 2 mg/kg [8] of 44%, an inhibition in vivo at 4 mg/kg [2] of 27% and an inhibition in vivo at 5 mg/kg [6] of 59%. The inhibition in vivo at 8 mg/kg [3] was 25%, the ED50 [4] was 3 mg/kg and the inhibition in vivo at 40 mg/kg [5] was 26%.
For `Cc1nc2c(OCc3ccccc3)cccn2c1CO`, the inhibition in vivo at 1 mg/kg [1] was 57%, the inhibition in vivo at 2 mg/kg [8] was 80% and the inhibition in vivo at 4 mg/kg [2] was 20%. It also gave an inhibition in vivo at 5 mg/kg [6] of 80%, an inhibition in vivo at 8 mg/kg [3] of 20% and an ED50 [4] of 16 mg/kg. For the same compound, the inhibition in vivo at 40 mg/kg [5] was 99%.
In the case of `Cc1cc(C)c(COc2cccn3c(CC#N)c(C)nc23)c(C)c1`, the inhibition in vivo at 2 mg/kg [8] is reported as 22%, the inhibition in vivo at 4 mg/kg [2] is reported as 0% and the inhibition in vivo at 5 mg/kg [6] is reported as 86%. It also gave an inhibition in vivo at 8 mg/kg [3] of 40% and an inhibition in vivo at 40 mg/kg [5] of 49%.
`Cc1nc2c(OCCc3ccccc3)cccn2c1CC#N` gave an inhibition in vivo at 2 mg/kg [9] of 0%, an inhibition in vivo at 4 mg/kg [2] of 47% and an inhibition in vivo at 5 mg/kg [6] of 95%. It also gave an inhibition in vivo at 8 mg/kg [3] of 89%, an ED50 [4] of 6 mg/kg and an inhibition in vivo at 40 mg/kg [5] of 70%.
With `Cc1nc2c(N(C)Cc3ccccc3)cccn2c1CC#N` the inhibition in vivo at 2 mg/kg [8] was 46%, the inhibition in vivo at 4 mg/kg [2] was 23% and the inhibition in vivo at 40 mg/kg [5] was 94%.
`Cc1nc2cccc(CCc3ccccc3)n2c1CC#N` showed an inhibition in vivo at 1 mg/kg [1] of 71%, an inhibition in vivo at 8 mg/kg [3] of 9% and an ED50 [4] of 7.2 mg/kg. The inhibition in vivo at 40 mg/kg [5] was 20%.
In the case of `Cc1nc2c(OCc3ccc(C#N)cc3)cccn2c1CC#N`, the inhibition in vivo at 4 mg/kg [2] is reported as 0%, the inhibition in vivo at 5 mg/kg [6] is reported as 71% and the inhibition in vivo at 8 mg/kg [3] is reported as 33%. The ED50 [4] was 8 mg/kg and the inhibition in vivo at 40 mg/kg [5] was 69%.
In the case of `Cc1nc2c(OCc3ccccc3)cccn2c1CC(=N)S`, the inhibition in vivo at 2 mg/kg [8] is reported as 21%, the inhibition in vivo at 4 mg/kg [2] is reported as 34% and the inhibition in vivo at 5 mg/kg [6] is reported as 62%. The inhibition in vivo at 8 mg/kg [3] was 60%, the ED50 [4] was 7 mg/kg and the inhibition in vivo at 40 mg/kg [5] was 67%.
For `COc1ccc(COc2cccn3c(CC#N)c(C)nc23)cc1`, the inhibition in vivo at 2 mg/kg [8] was 43%, the inhibition in vivo at 4 mg/kg [2] was 13% and the inhibition in vivo at 8 mg/kg [3] was 7%. The inhibition in vivo at 40 mg/kg [5] was 25%.
